SKKanGAS inh – blocks kanamycin growth of S. pyogenes SKKanGAS strain | inhibition, % at 7.5 µM | BacTiter-Glo, 6 h | AID 1662 | 300,000 tested, 1.3% active;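 active = mean replicate score, as percent of positive control median, at least 50; inconclusive = mean below 50 but one replicate at or above 50; inactive = mean and every replicate below 50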;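 also: strain carries kanamycin resistance gene driven by streptokinase promoter and grows in 40 µg/ml kanamycin; loss of luminescence reflects streptokinase promoter inhibition or plain growth inhibition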
Beta apoptosis – blocks beta cell apoptosis; INS-1E cytokine-induced death, ATP luminescence, 48 h; percent of positive-control rescue, neutral wells zero; protection from apoptosis, % (no concentration beside the values); 300,000 tested, 0.8% active; AID 435005;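 active = Every replicate reaches about 75%, or at least half do and their mean reaches it too, limit read from the data; inconclusive = At least half of replicates reach the limit but their mean does not; inactive = Under half of replicates reach the limit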;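 also: higher means more ATP so stronger rescue from cytokine killing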
CSC inhib – blocks cancer stem cells; cancer stem cell-like cells viability, luminescence; inhibition, % at 7.5 µM; 300,000 tested, 1.1% active; AID 2717; in the data active = inhibition above about 75%; inconclusive = no clear call, values can overlap the other calls; tested in HMLE shEcad cells
Mdm2-MdmX inh – human Mdm2/MdmX binding inhibition; O15151+Q00987; SaOS-2 split-luciferase Mdm2/MdmX complementation, luminescence; inhibition, % at 8 µM; 330,000 tested, 3% active; AID 485346;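 active = inhibition of at least 50% at 8 µM in the primary screen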
Target sequence (O15151 whole entry, looked up): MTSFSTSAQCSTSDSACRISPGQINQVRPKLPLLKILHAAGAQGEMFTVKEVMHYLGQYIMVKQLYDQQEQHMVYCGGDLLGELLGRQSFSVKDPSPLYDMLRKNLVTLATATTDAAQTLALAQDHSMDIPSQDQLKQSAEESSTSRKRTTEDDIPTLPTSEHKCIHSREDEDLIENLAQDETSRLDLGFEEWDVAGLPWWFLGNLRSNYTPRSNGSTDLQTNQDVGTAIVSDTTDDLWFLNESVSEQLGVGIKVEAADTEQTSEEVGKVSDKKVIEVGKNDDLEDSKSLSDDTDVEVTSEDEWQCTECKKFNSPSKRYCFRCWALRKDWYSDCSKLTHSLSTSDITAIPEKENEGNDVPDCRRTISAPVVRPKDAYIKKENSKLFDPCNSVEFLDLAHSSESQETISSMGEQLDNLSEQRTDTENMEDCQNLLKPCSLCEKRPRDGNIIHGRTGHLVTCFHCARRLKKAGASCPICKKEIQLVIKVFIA
Target sequence (Q00987 whole entry, looked up): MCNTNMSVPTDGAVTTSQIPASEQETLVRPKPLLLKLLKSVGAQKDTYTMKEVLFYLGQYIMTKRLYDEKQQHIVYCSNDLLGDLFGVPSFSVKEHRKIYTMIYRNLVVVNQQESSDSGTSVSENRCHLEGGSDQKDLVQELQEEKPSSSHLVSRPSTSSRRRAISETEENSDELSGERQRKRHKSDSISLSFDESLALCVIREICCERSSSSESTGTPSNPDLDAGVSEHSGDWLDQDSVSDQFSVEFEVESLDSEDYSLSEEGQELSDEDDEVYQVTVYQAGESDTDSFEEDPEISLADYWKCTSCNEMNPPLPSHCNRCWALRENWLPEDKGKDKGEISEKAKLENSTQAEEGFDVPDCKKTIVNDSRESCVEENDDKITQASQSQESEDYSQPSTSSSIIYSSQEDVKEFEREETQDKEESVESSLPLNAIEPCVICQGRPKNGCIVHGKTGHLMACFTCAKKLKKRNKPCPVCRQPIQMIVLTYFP
Calb FLC – C. albicans growth modulation with fluconazole; C. albicans CaCi-2 (fluconazole-resistant clinical isolate) + fluconazole, Alamar Blue growth, 48 h; growth inhibition, % (no concentration beside the values); 300,000 tested, 0.57% active; AID 1979;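 active = growth inhibition above about 58% in most replicates, limit read from the data, passing the limit was not always enough; inconclusive = exactly half the replicates above a set limit; inactive = most replicates below a set limit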;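 also: all wells also contain fluconazole at 8 µg/ml as a sub-toxic cotreatment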
T cruzi repl – T. cruzi replication inhibition | T. cruzi beta-gal in NIH3T3, luminescence, 90 h | inhibition, % (concentration not given with the values) | 300,000 tested, 1.4% active;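 active = mean inhibition across valid replicates above about 55%, limit read from the data; inconclusive = mean below that limit but half or more replicates reach it; inactive = mean below it, under half of replicates reach it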;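 also: signal also drops with host cell toxicity which is not excluded here; higher percent means less beta-gal luminescence so fewer parasites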
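compound dosing = single 50 nL compound addition per well in DMSO | material = NIH/3T3 host cells with β-galactosidase reporter T. cruzi | input = 5,000 host fibroblasts per well | timing = ≥90 h infection period, 3 h prior cell attachment | read-out basis = percent inhibition of parasite-derived β-gal signal | detection = GalScreen β-gal luminescence, detergent lysis, 60 min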
Mdm2 MdmX conf – confirmation of human Mdm2/MdmX interaction inhibitors; shares compounds with Mdm2-MdmX inh; Mdm2-MdmX binding, luminescent assay; inhibition, % at 8 µM; 10,000 tested, 55% active; AID 489028; in the data active = inhibition above about 40%
Full FLuc ctr – counter-screen for Mdm2/MdmX inhibitors: full-length luciferase; shares compounds with Mdm2-MdmX inh; SaOS-2 full-length luciferase counterscreen, luminescence; inhibition, % at 8 µM; 6,200 tested, 77% active; AID 504607;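 active = mean inhibition at 8 µM reaching about 37%, which flags the compound as non-specific, limit read from the data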;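 also: p53-null SaOS-2 cells with luciferase driven by a doxycycline-inducible promoter; compound on cells about two nights before reading with doxycycline added after day one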
Of the large screens only hits and unclear results are named; the others gave an inactive call (follow-up assays come after a bar, where shown). Only some compounds are listed: those with a hit (about 5.7% of all), similar ones and a draw of the others.

Cc1ccc(S(=O)(=O)NC(=O)NC(C)c2ccc(F)cc2)cc1 (configuration not stated)	none
Cn1c(=O)[nH]c(=O)c2c1nc(Br)n2CCCSc1nc2ccccc2o1	Mdm2-MdmX inh 65.1, T cruzi repl 62.8 (no result: CSC inhib) | Mdm2 MdmX conf 56.2 | Full FLuc ctr 97.6
COc1cccc(/C=N/NC(=O)CN2CC(c3ccccc3)CC2=O)c1O (configuration not stated)	Beta apoptosis 77, Mdm2-MdmX inh 52 | Mdm2 MdmX conf inactive
COc1ccc2cc3cc(C(=O)NCCN4CCN(c5ccccc5F)CC4)oc3nc2c1	Mdm2-MdmX inh 57 | Mdm2 MdmX conf inactive
CCOP(=O)(OCC)c1ccc2ccc3ccccc3c(=O)c2c1	none (no result: SKKanGAS inh, CSC inhib, Calb FLC, T cruzi repl)
O=C(CN1C(=O)/C(=C/c2ccc(F)cc2)SC1=S)N1CCN(CCc2ccccn2)CC1	Mdm2-MdmX inh 60.5 (no result: Beta apoptosis) | Mdm2 MdmX conf inactive
COc1cccc(-c2nc3c(c(SCC(=O)N4CCOCC4)n2)Cc2c(CO)cnc(C)c2O3)c1	Mdm2-MdmX inh 65 | Mdm2 MdmX conf inactive | Full FLuc ctr 71
COC(=O)c1ccc(OC(=O)CS(=O)c2ccccc2[N+](=O)[O-])cc1 (configuration not stated)	none
CCOC(=O)CSC1=C(C#N)C(c2ccc(C)s2)CC(=O)N1 (configuration not stated)	Mdm2-MdmX inh 61.3 (no result: Beta apoptosis, CSC inhib) | Mdm2 MdmX conf 62.0 | Full FLuc ctr 66.7
CC(C)OCc1c(C(=O)OC/C(O)=C(\C#N)c2nc3ccccc3[nH]2)oc2ccccc12	Mdm2-MdmX inh 56.7 | Mdm2 MdmX conf inactive
C[Si](C)(C)n1ccnc1	none
CC(C)(C)OC(=O)N1Cc2ccccc2C[C@H]1C(=O)NCC(=O)Nc1ccc2c(c1)OCCO2	Mdm2-MdmX inh 63.8 | Mdm2 MdmX conf 65.7 | Full FLuc ctr 67.0
Cc1ccc(S(=O)(=O)Nc2ccccc2-c2ccccc2)cc1	none
CCOC(=O)c1ccc(Nc2nc(=O)c3cccnc3s2)cc1	Mdm2-MdmX inh 71 | Mdm2 MdmX conf 41 | Full FLuc ctr 73
COC(=O)[C@@H]1C[C@@H](c2ccccc2)[C@H](C)C1(C)C	none (no result: SKKanGAS inh, CSC inhib, Calb FLC, T cruzi repl)
Cc1nc(NC(=O)c2cccc(-c3cc4ccccc4oc3=O)c2)ccc1Br	none
O=C(CSc1cccc2cccnc12)N1CCCC1	Mdm2-MdmX inh 66, T cruzi repl 61 | Mdm2 MdmX conf inactive
CN(CC(=O)NCc1ccco1)CC(=O)Nc1c(Cl)cccc1Cl	none (no result: SKKanGAS inh, Calb FLC, T cruzi repl)
COc1ccc(/C=C/C(=O)NCCCc2ccccc2)cc1	none
Cc1ccc(CN=c2c([N+](=O)[O-])nn(-c3ccc(Cl)cc3)n2O)cc1	none
CCOC(=O)[C@H]1[C@H]2COc3ccc(Cl)cc3[C@@H]2N2C(=O)[C@@H](CO)NC(=O)[C@@]12C	none (no result: SKKanGAS inh, CSC inhib, Calb FLC, T cruzi repl)
Cc1ccc(C(C)C)c(OC/C(O)=C(\C#N)c2nc3ccccc3[nH]2)c1	Mdm2-MdmX inh 59 | Mdm2 MdmX conf inactive
CC/C(=C(\c1ccc(O)cc1)c1ccc(OCCN(C)C)cc1)c1ccccc1	Mdm2-MdmX inh 93 (no result: Calb FLC) | Mdm2 MdmX conf inactive | Full FLuc ctr 61
CCOc1ccc2nc(N(CCCN(C)C)C(=O)c3ccc4c(c3)CCCC4)sc2c1	none
Cc1cc2sc3ccc(C#CC4(O)CCCCC4)cc3c(=O)c2cc1C	Mdm2-MdmX inh 94 | Mdm2 MdmX conf 97 | Full FLuc ctr 54
CCCCN(C(=O)c1ccc(S(=O)(=O)N2CCCC2)cc1)C1CCS(=O)(=O)C1 (configuration not stated)	none
NS(=O)(=O)c1ccc(CCNC(=O)C(=O)c2cn(CC(=O)N3CCCC3)c3ccccc23)cc1	none
Clc1ccc(N2N=C(c3cccs3)CC2c2ccco2)cc1 (configuration not stated)	none
O=C(CNC1CCCCC1)Nc1ccc([N+](=O)[O-])cc1C(=O)Nc1ccccc1F	none
CNS(=O)(=O)c1cccc(C(=O)NNC(=O)c2ccc(COc3ccccc3)cc2)c1	none
Cn1cnnc1SCC(=O)NC1CCCN(Cc2ccc(Cl)cc2)C1 (configuration not stated)	none
O=C(NC1CCCC1)C(c1ccccn1)N(Cc1ccccc1F)C(=O)c1csnn1 (configuration not stated)	none
CC1CCN(c2ccc3c(c2)S(=O)(=O)c2cccc(C(=O)NC[C@@H]4CCCO4)c2C3=O)CC1	none (no result: SKKanGAS inh, CSC inhib, Calb FLC, T cruzi repl)
O=C(Nc1cccc(NC(=O)c2cc([N+](=O)[O-])ccc2Cl)n1)c1cc([N+](=O)[O-])ccc1Cl	Beta apoptosis 104, Mdm2-MdmX inh 96 | Mdm2 MdmX conf 96 | Full FLuc ctr 50
C=CCn1c(C)cc(C2=NNC(=NC(C)(C)C)SC2)c1C	Mdm2-MdmX inh 87.8 | Mdm2 MdmX conf 93.0 | Full FLuc ctr 80.1
Cc1ccc(OCCN2CCN(CC(O)Cn3c4ccccc4c4ccccc43)CC2)cc1 (configuration not stated)	CSC inhib 89.6, Mdm2-MdmX inh 84.6 | Mdm2 MdmX conf inactive
Cc1cc(COc2ccccc2)oc1C(=O)O	none
O=C1c2ccccc2C(=O)C12OC2c1ccc(Cl)cc1 (configuration not stated)	Mdm2-MdmX inh 81 | Mdm2 MdmX conf inactive
Cc1ccc2c(C)c(C(=O)Nc3ccc(S(N)(=O)=O)cc3)oc2c1C	none
Cc1ccccc1C(=O)c1c[nH]c(C(=O)N2CCN(c3ccccc3F)CC2)c1	none
COc1cc(C2NC(=O)CCC2[N+](=O)[O-])c(OC)cc1Br (configuration not stated)	none
Cc1ccccc1OCc1nc2ccccc2c(=O)n1/N=C/c1cn[nH]c1-c1ccc(Br)cc1	Mdm2-MdmX inh 69 | Mdm2 MdmX conf inactive
Cc1ccc(OCCNCc2ccccc2)c(C)c1	none
COC(=O)c1ccc2c(c1)C(C)(C)C(/C=C/c1ccc(OC)c(OC)c1OC)=[N+]2C	Beta apoptosis 107.3, Mdm2-MdmX inh 100.6 (no result: T cruzi repl) | Mdm2 MdmX conf 78.2 | Full FLuc ctr 51.3
N#Cc1ccccc1/C=N/Nc1nc(-c2ccccc2)c2cc(Br)ccc2n1	Mdm2-MdmX inh 55 | Mdm2 MdmX conf inactive
Cn1c(=O)c2c(ncn2CC(=O)Nc2cc(S(=O)(=O)N3CCCCC3)ccc2Cl)n(C)c1=O	none (no result: SKKanGAS inh, Calb FLC, T cruzi repl)
COCc1cc(=O)[nH]c(Nc2nc3ccc(C)cc3o2)n1	SKKanGAS inh 70, Beta apoptosis 80, Mdm2-MdmX inh 78, T cruzi repl 59 (no result: CSC inhib) | Mdm2 MdmX conf inactive
CC(=O)c1ccc(NC(=O)c2cc(CC(C)C)nc3ccccc23)cc1	Mdm2-MdmX inh 58 | Mdm2 MdmX conf 66 | Full FLuc ctr inactive

Compound activity from PubChem BioAssay.
